Series [1] in a line: Solubility in ammonium acetate buffer at pH 7.4 by pseudothermodynamic equilibrium assay. It counts as physicochemical.
Series [2] relates to CYP3A4. Nature of the series: Metabolic stability assessed as compound remaining after 1 hr in presence of human CYP3A4. It counts as ADME. The note with it: read-out: Stability.
Series [3] deals with CYP2D6 (Homo sapiens, UniProt P10635). Description: Inhibition of CYP2D6 at 3 uM by Gentest method. It counts as ADME.
Series [4] addresses CYP3A4 (Homo sapiens, UniProt P08684). Nature of the series: Inhibition of CYP3A4 at 3 uM by Gentest method. It counts as ADME.
For series [5], the target named is CYP2C9 (Homo sapiens, UniProt P11712). Nature of the series: Inhibition of CYP2C9 at 3 uM by Gentest method. It counts as ADME.
CYP2C9, sequence (P11712 whole entry): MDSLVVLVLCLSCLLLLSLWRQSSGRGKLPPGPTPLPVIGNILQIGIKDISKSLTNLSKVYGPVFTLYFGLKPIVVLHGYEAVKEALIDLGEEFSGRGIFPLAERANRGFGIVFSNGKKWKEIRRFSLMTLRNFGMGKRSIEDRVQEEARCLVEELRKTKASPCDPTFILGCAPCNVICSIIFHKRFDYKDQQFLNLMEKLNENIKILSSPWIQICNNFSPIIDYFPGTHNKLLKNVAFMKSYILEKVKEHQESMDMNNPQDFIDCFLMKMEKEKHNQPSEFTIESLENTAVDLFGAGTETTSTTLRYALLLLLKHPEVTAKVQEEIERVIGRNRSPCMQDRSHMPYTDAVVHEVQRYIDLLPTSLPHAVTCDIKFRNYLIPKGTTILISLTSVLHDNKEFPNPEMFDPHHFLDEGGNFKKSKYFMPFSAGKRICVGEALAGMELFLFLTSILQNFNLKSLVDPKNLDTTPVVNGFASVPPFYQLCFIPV
A short description of series [6]: Intrinsic clearance in rat liver microsomes by LC-MS/MS analysis. The series is classed as ADME, Microsome. The essentials: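 Rat liver microsomes (0.633 mg/mL protein in 0.1 M potassium phosphate pH 7.4 with EDTA) were incubated with test compound and NADPH regenerating agent for 15 min at 37 °C, against a time-0 control, in duplicate. Reactions were quenched with cold acetonitrile, centrifuged, and supernatants analyzed by LC-MS.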
A general note: Liver microsomes are vesicles of endoplasmic reticulum, rich in cytochrome P450 enzymes.

Series [7] addresses Neuronal acetylcholine receptor; alpha4/beta2 (Homo sapiens, UniProt P17787+P43681). Description: Agonist activity at alpha4beta2 nAChR. The series is classed as functional.
Series [8] deals with 5-hydroxytryptamine receptor 4 (Homo sapiens, UniProt Q13639). Description: Binding affinity to 5HT4 receptor. An outline of the steps: (§1)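 Screened at 10 μM in a panel of about 70 receptor binding sites (Novascreen).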
5-hydroxytryptamine receptor 4, sequence (Q13639 whole entry): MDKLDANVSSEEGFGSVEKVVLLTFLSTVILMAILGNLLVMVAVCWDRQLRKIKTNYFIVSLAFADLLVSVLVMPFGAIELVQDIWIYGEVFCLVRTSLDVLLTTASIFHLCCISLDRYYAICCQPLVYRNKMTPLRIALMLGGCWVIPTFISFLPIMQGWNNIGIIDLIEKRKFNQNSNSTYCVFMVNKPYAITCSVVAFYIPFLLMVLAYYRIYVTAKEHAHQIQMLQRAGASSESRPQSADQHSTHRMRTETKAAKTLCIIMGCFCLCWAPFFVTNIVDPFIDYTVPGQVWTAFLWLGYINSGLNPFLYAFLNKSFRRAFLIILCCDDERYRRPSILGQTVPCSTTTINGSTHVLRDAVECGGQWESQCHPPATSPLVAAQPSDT
Series [9] has as its target T1, Alpha-2A adrenergic receptor (Homo sapiens, UniProt P08913).
T1 sequence (P08913 whole entry): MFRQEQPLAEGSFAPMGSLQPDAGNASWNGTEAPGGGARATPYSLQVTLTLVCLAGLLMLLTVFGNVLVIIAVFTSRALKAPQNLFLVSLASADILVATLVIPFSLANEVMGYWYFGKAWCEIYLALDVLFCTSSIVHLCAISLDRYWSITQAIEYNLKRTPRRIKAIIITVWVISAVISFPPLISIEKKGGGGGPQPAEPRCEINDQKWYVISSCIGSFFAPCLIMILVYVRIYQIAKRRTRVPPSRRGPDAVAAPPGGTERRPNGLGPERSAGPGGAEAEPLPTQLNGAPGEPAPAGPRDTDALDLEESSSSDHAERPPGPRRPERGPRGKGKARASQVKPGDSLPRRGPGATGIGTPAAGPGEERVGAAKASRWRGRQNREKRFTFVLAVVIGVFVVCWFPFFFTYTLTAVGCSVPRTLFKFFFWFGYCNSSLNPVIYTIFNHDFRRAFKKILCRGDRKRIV
Description: Binding affinity to adrenergic alpha2A receptor. An outline of the steps: as §1

Series [10] deals with T2, Alpha-2B adrenergic receptor (Homo sapiens, UniProt P18089).
T2 sequence (P18089 whole entry): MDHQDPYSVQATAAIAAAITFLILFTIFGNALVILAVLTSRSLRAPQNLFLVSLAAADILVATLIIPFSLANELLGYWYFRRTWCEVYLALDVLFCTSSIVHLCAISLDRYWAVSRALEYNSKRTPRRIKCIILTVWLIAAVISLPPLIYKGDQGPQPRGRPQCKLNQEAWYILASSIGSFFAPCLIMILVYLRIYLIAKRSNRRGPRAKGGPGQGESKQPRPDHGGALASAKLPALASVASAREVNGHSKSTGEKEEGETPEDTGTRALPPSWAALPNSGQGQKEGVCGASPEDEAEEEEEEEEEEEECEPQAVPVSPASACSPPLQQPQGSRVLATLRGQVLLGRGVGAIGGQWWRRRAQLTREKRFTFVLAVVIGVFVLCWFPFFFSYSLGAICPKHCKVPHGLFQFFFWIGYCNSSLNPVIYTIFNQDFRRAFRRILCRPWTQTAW
Nature of the series: Binding affinity to adrenergic alpha2B receptor. An outline of the steps:
as §1

The test system of series [11] is Rattus norvegicus. Description: Cmax in Long Evans rat at 3 mg/kg, po. It counts as ADME, organism-based. Also on record: dose 3 mg/kg, route oral. The note with it: in vivo. An outline of the steps:
(§2)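 Male Long Evans rats (6-8 weeks, 250-550 g) given a single 3 mg/kg oral dose as a solution in 2% Tween, 0.5% methocell in water. Plasma sampled over 6 h. Levels measured by LC-MS/MS after acetonitrile protein precipitation with internal standard; detection limit 1 ng/mL.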

Series [12] in a line: Tmax in Long Evans rat at 3 mg/kg, po. It counts as ADME, organism-based. Details: dose 3 mg/kg, route oral. The note with it: in vivo. An outline of the steps: as §2
Series [13] can be described thus: AUC (last) in Long Evans rat at 3 mg/kg, po. Particulars: plasma. Also on record: time 0 - last, dose 3 mg/kg, route oral. It counts as ADME, organism-based. An outline of the steps: as §2
Series [14] is described as follows: Oral bioavailability in Han Wistar rat assessed as ratio of AUC (0 to infinity) at 10 mg/kg, po normalized to 2 mg/kg, iv. It counts as ADME, organism-based. The note with it: in vivo.
A short description of series [15]: Half life in Han Wistar rat at 10 mg/kg, po and 2 mg/kg, iv. It counts as ADME, organism-based. Particulars: in vivo.
Series [16] in a line: Ratio of drug level from brain to plasma in Han Wistar rat at 2 mg/kg, po. It counts as ADME, organism-based. Also on record: dose 2 mg/kg, route oral. Particulars: read-out: BPR. An outline of the steps:
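Male Han Wistar rats received a single 2 mg/kg po dose. Ratio calculated from brain and plasma AUC0-inf.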

A short description of series [17]: AUC (0 to infinity) in brain of Han Wistar rat at 2 mg/kg, po. It counts as ADME, organism-based. Also on record: time infinity, dose 2 mg/kg, route oral.
Series [18] is described as follows: AUC (0 to infinity) in plasma of Han Wistar rat at 2 mg/kg, po. Also on record: time infinity, dose 2 mg/kg, route oral. The series is classed as ADME, organism-based.
Series [19] relates to Rattus norvegicus. Nature of the series: Inhibition of MK-801-induced cognitive function in po dosed Long Evans rat administered 60 mins prior to MK801 challenge measured after 1 hr by novel object recognition test. Particulars: read-out: MED. It counts as functional. The essentials:
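NOR in rats: vehicle or test compound (0.3-30 mg/kg po) 60 min before the sample trial, and MK-801 (0.03 mg/kg ip) 30 min before. Sample trial was 5 min with two identical objects. Choice trial, 1 h later, was 5 min with one familiar and one novel object. N = 10 per group.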

The subject of series [20] is Rattus norvegicus. Description: Inhibition of MK-801-induced perceptual processing in po dosed Long Evans rat administered 60 mins prior to MK801 challenge measured after 1 hr by prepulse inhibition test. It counts as functional. Particulars: read-out: MED. The essentials:
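Rat prepulse inhibition: test compound (1-30 mg/kg) given po 60 min and MK-801 (0.085 mg/kg) sc 10 min before testing. After 5 min at 64 dB background, 61 trials were run: 120 dB pulse alone or with a 69/74/79 dB prepulse 100 ms earlier. PPI = 100 - (prepulse/pulse startle × 100). Chronic arm: 3 mg/kg po daily for 14 days.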

Series [21] concerns the target T3, 5-hydroxytryptamine receptor 3A (Homo sapiens, UniProt P46098).
T3 sequence (P46098 whole entry): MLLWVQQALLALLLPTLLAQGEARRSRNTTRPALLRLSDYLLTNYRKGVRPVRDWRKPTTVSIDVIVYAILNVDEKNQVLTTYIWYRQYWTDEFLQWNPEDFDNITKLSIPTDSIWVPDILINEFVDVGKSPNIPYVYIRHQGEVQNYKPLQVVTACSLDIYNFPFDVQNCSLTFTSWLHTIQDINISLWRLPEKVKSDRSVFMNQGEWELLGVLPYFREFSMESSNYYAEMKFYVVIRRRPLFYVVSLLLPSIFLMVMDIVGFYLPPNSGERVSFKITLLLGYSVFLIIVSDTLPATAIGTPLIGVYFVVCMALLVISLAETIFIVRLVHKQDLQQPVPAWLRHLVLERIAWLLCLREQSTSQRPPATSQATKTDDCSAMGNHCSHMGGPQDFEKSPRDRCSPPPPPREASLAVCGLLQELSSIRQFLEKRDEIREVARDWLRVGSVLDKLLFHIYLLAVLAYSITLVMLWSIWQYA
Description: Antagonist activity at human 5HT3A receptor expressed in HEK293 cells by FLIPR assay.

Values after ≈ are worked out from the molar mass of the structure shown. A value given as a limit tells only on which side of the number the result lay.

As a reminder, the solubility (thermodynamic) is solubility found after equilibrating the solid with the medium. As a reminder, the inhibition is the relative decrease from the control value, in per cent. By microsomal CLint is commonly meant the rate of metabolic loss divided by the concentration. As a reminder, the IC50 is the point on the concentration scale where inhibition reaches its midpoint. A low value points to greater potency in that assay. The Ki is a measure of affinity in units of concentration, obtained from inhibition or displacement. A high value points to lower affinity. A word on the Cmax: it is the highest concentration seen after dosing. The Tmax is the time from dosing to the highest level. As a reminder, the AUC(0-t) is the area under the concentration-time curve up to a stated or last time point. The bioavailability is the share of a dose that reaches the circulation, judged against a reference dose that is usually intravenous. For orientation: half-life means how long it takes for the measured level to halve. Low readings indicate fast loss, high ones slow loss. The AUC(0-inf) is total exposure, with the tail of the curve extrapolated.

Neuronal acetylcholine receptor; alpha4/beta2, sequence (P17787 whole entry): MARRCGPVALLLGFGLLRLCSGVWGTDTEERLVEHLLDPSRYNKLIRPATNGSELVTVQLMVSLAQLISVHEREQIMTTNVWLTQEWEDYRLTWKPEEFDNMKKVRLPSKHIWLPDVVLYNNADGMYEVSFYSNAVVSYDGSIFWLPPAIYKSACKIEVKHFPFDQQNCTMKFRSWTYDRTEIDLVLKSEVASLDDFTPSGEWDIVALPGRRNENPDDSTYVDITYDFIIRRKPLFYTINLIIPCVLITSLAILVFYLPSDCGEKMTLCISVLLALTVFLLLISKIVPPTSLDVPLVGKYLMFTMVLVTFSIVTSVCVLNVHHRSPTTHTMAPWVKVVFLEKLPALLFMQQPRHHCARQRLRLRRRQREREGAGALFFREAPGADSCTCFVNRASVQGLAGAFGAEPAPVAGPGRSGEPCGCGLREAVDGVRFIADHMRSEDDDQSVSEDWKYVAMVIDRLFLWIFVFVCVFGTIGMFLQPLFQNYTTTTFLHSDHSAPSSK
Neuronal acetylcholine receptor; alpha4/beta2, sequence (P43681 whole entry): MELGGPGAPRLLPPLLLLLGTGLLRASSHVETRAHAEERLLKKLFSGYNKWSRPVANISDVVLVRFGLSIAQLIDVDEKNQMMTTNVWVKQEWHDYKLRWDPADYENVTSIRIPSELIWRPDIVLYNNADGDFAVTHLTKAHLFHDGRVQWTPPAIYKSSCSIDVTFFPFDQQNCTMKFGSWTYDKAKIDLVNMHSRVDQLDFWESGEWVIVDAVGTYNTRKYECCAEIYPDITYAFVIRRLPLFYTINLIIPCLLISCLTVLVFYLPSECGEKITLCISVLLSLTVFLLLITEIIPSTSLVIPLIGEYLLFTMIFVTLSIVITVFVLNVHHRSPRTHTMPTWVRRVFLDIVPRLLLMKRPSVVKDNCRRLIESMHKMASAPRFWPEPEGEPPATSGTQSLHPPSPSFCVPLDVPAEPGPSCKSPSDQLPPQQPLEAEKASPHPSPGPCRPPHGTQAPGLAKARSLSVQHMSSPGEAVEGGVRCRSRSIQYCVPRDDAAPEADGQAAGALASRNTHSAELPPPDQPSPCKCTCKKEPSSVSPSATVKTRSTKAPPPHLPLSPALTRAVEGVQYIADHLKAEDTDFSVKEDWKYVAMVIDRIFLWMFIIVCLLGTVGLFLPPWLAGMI
CYP2D6, sequence (P10635 whole entry): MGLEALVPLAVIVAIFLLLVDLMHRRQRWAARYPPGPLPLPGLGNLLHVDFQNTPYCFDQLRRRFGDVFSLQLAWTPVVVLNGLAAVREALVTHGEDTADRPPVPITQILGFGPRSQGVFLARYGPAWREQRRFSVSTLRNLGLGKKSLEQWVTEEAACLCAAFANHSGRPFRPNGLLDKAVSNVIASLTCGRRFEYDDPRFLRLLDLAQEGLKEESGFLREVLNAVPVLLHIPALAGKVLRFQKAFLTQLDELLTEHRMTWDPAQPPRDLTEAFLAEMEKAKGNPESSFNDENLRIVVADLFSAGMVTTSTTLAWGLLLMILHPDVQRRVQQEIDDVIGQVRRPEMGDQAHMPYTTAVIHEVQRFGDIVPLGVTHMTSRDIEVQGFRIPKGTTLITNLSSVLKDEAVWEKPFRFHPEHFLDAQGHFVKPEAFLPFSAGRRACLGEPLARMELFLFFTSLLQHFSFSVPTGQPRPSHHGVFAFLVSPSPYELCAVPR
CYP3A4 (Homo sapiens, UniProt P08684), sequence (P08684 whole entry): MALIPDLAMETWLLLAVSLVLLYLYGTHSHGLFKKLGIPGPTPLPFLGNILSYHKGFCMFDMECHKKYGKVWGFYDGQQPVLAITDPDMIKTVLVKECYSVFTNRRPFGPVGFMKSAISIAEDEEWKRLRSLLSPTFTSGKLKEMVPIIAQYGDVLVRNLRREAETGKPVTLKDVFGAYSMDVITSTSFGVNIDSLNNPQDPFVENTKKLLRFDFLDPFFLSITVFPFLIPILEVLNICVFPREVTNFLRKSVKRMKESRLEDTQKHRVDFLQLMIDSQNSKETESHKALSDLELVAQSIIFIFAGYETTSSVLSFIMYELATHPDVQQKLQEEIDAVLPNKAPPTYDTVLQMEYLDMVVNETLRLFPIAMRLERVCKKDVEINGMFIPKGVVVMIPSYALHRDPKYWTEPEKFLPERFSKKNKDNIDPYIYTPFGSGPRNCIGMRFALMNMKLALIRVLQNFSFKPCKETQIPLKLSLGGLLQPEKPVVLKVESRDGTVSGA

`O=C(NCCCCN1CCCCC1)Nc1ccc(-c2ccc(F)cc2)nc1` returned a thermodynamic solubility in series [1] of 121 µM (≈ 44.8 µg/mL). In addition, the remaining at 1 h in [2] amounted to 75%. Further, the inhibition at 3 µM is 19% in series [3], 0% in series [4] and -17% in series [5]. Besides, the microsomal CLint in series [6] was < 5 µL/min/mg. In addition, the IC50 in [7] was > 30 µM; in [9], 7.5 µM; in series [10], 35 µM; in series [21], > 30 µM. For the same compound, the Ki in [8] is 6 µM. For the same compound, the peak concentration (Cmax) in series [11] amounted to 40 ng/mL. The Tmax in [12] is 5.3 h. The AUC(0-t) in [13] came to 318 ng·h/mL. Moreover, the bioavailability in series [14] came out at 100%. For the same compound, the half-life in [15] was 3.5 h. Besides, the Kp in series [16] came to 0.3. Further, the AUC(0-inf) in [17] was 215 ng·h/mL; in series [18], 768 ng·h/mL. Further, the minimal effective dose in series [19] and in [20] was 3 mg/kg each time.

The record behind these values is ChEMBL document CHEMBL1155527 (J Med Chem, 2010).
